The values that follow come from ChEMBL document CHEMBL3046500, “Secondary metabolites from Glycine soja and their growth inhibitory effect against Spodoptera litura” (J Agric Food Chem, 2011).

In data set [1] the test system is Spodoptera litura. Kind of data set: Drug metabolism in fourth instar larval stage of Spodoptera litura assessed in excrements after feeding diet containing compound by HPLC analysis. The data set is classed as ADME, organism-based. To be noted: in vivo, po. An outline of the steps: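 Excrement from treated and control larvae was collected separately, extracted with methanol under ultrasonication (3 × 20 min), centrifuged, and the supernatant run on RP-18 HPLC (250 × 4.6 mm, 5 μm) at 30 °C and 1.0 mL/min. Elution used a water/methanol gradient set per analyte over 0–30 min, then 95% methanol. DAD read at 210/238/254/280 nm; TLC (CHCl3/MeOH 4:1) for a non-UV-absorbing analyte.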

Data set [2] has as its system Spodoptera litura. Kind of data set: Antifeedant activity against fourth instar larval stage of Spodoptera litura on fresh cabbage leaves. Type of data set: functional, organism-based.
Data set [3] concerns Spodoptera litura. Kind of data set: Insecticidal activity against fourth instar larval stage of Spodoptera litura in glandless fresh cabbage leaves assessed as growth inhibition measured 3 days after feeding diet containing compound. Type of data set: functional, organism-based. A digest of the protocol:
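Larvae starved 4 h, weighed, then placed on treated material for 4 h. They were then moved to fresh untreated leaves or artificial diet. This was repeated every 24 h, with each larva's weight recorded. Seven replicates per treatment; whole experiment run three times.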

The source made the active and inactive calls. The rule behind the calls is not given here.

For the molecule `O=c1c(-c2ccc(O)cc2)coc2cc(O)ccc12` [DAIDZEIN], the Drug metabolism entry in data set [1] is recorded as “Not Active”. In addition, in data set [2], the result was inactive. The “growth inhibition (GI)” value in data set [3] is “Active”.
The corresponding values for `O=c1c(-c2ccc(O)cc2)coc2cc(O)cc(O)c12` [GENISTEIN] are “Active”, “inactive” and “inactive”.
Consider `O=c1c(-c2ccc(O)cc2)coc2cc(O[C@@H]3O[C@H](CO)[C@@H](O)[C@H](O)[C@H]3O)cc(O)c12` [GENISTIN], for which the Drug metabolism entry in data set [1] is reported as “Active”. Besides, the result in data set [2] was inactive. Further, the “growth inhibition (GI)” value in data set [3] is “inactive”.
Take `CO[C@H]1[C@H](O)[C@@H](O)[C@@H](O)[C@H](O)[C@@H]1O` [METHYLINOSITOL]: the Drug metabolism entry in data set [1] is reported as “Active”. Besides, the outcome in data set [2] was inactive. In addition, the “growth inhibition (GI)” value in data set [3] is “inactive”.
